Experimental data published in ChEMBL document CHEMBL2440065, “Identification of a novel benzoxazolone derivative as a selective, orally active 18 kDa translocator protein (TSPO) ligand” (J Med Chem, 2013).
Values after ≈ are worked out from the molar mass of the structure shown. Active and inactive are the calls of the source. No cut-off for these calls is given here.

Tests used:
[1] = biological target: Translocator protein (Rattus norvegicus, UniProt P16257); assay: Displacement of [3H]PK11195 from Sprague-Dawley rat kidney TSPO after 1 hr by liquid scintillation counting analysis
Chain of Translocator protein (P16257 whole entry, looked up): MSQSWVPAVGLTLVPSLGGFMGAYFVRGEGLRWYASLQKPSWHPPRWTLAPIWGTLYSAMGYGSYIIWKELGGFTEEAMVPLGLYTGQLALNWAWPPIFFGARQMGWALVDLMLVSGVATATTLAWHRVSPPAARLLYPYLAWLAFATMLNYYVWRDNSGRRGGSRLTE

[2] = Solubility of the compound at pH 2.5 by HPLC analysis; assay type: physicochemical; settings: buffer
Summary of the method: (§1)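 Compound (1 mg) shaken in 0.4 mL buffered solution at pH 7.4 or pH 2.5, then centrifuged; dissolved compound in the supernatant quantified by HPLC.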

[3] = Solubility of the compound at pH 6.8; assay type: physicochemical; settings: buffer
Summary of the method: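 Solubility measured in pH 6.8 buffer containing bile acids; compound tested as free base and as HCl salt.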

[4] = Displacement of [3H]batrachotoxin from rat brain sodium channel site 2; assay type: tissue-based
[5] = Metabolic stability in rat liver S9 fraction assessed as compound remaining at 1 uM after 30 mins in presence of NADPH; assay type: ADME, subcellular; settings: read-out: Stability
[6] = Solubility of the compound at pH 7.4 by HPLC analysis; assay type: physicochemical; settings: buffer; summary of the method: as §1
[7] = organism: Rattus norvegicus; assay: Displacement of [3H]flumazenil from Sprague-Dawley rat cerebral cortex CBR at 10 uM after 1 hr by liquid scintillation counting analysis; assay type: tissue-based
[8] = biological target: CYP2C19 (Homo sapiens, UniProt P33261); assay: Inhibition of CYP2C19 (unknown origin) at 1 uM; assay type: ADME
Chain of CYP2C19 (P33261 whole entry): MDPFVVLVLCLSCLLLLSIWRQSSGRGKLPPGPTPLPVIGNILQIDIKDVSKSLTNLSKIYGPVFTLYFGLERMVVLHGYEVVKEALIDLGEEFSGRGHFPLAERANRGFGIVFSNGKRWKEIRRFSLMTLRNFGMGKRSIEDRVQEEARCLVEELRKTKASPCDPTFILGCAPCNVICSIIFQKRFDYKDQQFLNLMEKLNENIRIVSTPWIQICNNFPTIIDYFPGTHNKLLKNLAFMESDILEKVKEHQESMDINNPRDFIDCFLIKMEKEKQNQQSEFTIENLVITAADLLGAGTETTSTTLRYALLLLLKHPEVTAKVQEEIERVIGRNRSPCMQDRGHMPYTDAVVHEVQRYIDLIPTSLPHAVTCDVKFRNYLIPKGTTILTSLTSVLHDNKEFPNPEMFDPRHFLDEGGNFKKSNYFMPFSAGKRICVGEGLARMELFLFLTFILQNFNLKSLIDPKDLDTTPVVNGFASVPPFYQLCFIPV

[9] = system: Rattus norvegicus; assay: Anxiolytic-like activity in Sprague-Dawley rat vogel conflict model at 3 mg/kg, po after 1 hr; assay type: functional, organism-based; set-up: dose 3 mg/kg
[10] = organism: Rattus norvegicus; assay: Displacement of [3H]batrachotoxin from rat brain sodium channel site 2 at 10 uM relative to control; assay type: tissue-based

## CN(C(=O)Cn1c(=O)oc2ccc(-c3ccc(OC(F)(F)F)cc3)cc21)c1cccnc1 [listing 1 of 2 here]
[1]
  Ki: 4.9 nM
[2]
  solubility: 4 µg/mL (≈ 9.02 µM)
[3]
  solubility: 20 µg/mL (≈ 45.1 µM)
[4]
  IC50: 700 nM
[5]
  remaining at 0.5 h, 1 µM: 32%
[6]
  solubility: < 1 µg/mL

## CN(C(=O)Cn1c(=O)oc2ccc(-c3ccccc3)cc21)c1ccccn1
[2]
  solubility: 3 µg/mL (≈ 8.35 µM)
[6]
  solubility: 1 µg/mL (≈ 2.78 µM)

## CN(C(=O)Cn1c(=O)oc2ccc(-c3ccc(OC(F)(F)F)cc3)cc21)c1ccccc1
[2]
  solubility: < 1 µg/mL
[6]
  solubility: < 1 µg/mL

## CN(C(=O)Cn1c(=O)oc2ccc(-c3ccccc3)cc21)c1ccccc1
[2]
  solubility: 1 µg/mL (≈ 2.79 µM)

## CN(C(=O)Cn1c(=O)oc2ccc(-c3ccncc3)cc21)c1ccc(C(F)(F)F)cc1
[7]
  inhibition: 0%
[1]
  Ki: 6.6 nM
[2]
  solubility: > 1000 µg/mL
[5]
  remaining at 0.5 h, 1 µM: 35%
[8]
  inhibition at 1 µM: 73%
[6]
  solubility: 3 µg/mL (≈ 7.02 µM)

## CN(C(=O)Cn1c(=O)oc2ccc(-c3ccncc3)cc21)c1ccccc1
[2]
  solubility: 730 µg/mL (≈ 2030 µM)
[6]
  solubility: 1 µg/mL (≈ 2.78 µM)

## CN(C(=O)Cn1c(=O)oc2ccc(-c3cccnc3)cc21)c1ccc(OC(F)(F)F)cc1
[7]
  inhibition: 0%
[1]
  Ki: 26 nM
[4]
  IC50: > 1000 nM

## CN(C(=O)Cn1c(=O)oc2ccc(-c3ccc(OC(F)(F)F)cc3)cc21)c1cccnc1 [listing 2 of 2 here]
[7]
  inhibition: 0%
[9]
  Activity: Active
[10]
  inhibition: 108%

## COc1ccc(N(C)C(=O)Cn2c(=O)oc3ccc(-c4ccncc4)cc32)cc1
[7]
  inhibition: 2%
[1]
  Ki: 17 nM
[2]
  solubility: 130 µg/mL (≈ 334 µM)
[5]
  remaining at 0.5 h, 1 µM: 47%
[6]
  solubility: < 1 µg/mL

## CN(C(=O)Cn1c(=O)oc2ccc(-c3ccccc3)cc21)c1cccnc1
[2]
  solubility: 180 µg/mL (≈ 501 µM)
[4]
  IC50: > 1000 nM

## CN(C(=O)Cn1c(=O)oc2ccc(-c3ccc(C(F)(F)F)cc3)cc21)c1ccccc1
[2]
  solubility: < 1 µg/mL
[6]
  solubility: < 1 µg/mL

## CN(C(=O)Cn1c(=O)oc2ccc(-c3cccnc3)cc21)c1ccccc1
[6]
  solubility: 5 µg/mL (≈ 13.9 µM)

## COc1ccc(N(C)C(=O)Cn2c(=O)oc3ccc(-c4cccnc4)cc32)cc1
[7]
  inhibition: 0%
[1]
  Ki: 19 nM
[5]
  remaining at 0.5 h, 1 µM: 9%

## CCN(C(=O)Cn1c(=O)oc2ccc(-c3cccnc3)cc21)c1ccccc1
[7]
  inhibition: 21%
[1]
  Ki: 4.4 nM
[5]
  remaining at 0.5 h, 1 µM: 0%

## CN(C(=O)Cn1c(=O)oc2ccc(-c3ccc(C(F)(F)F)cc3)cc21)c1cccnc1
[7]
  inhibition: 6%
[1]
  Ki: 9.8 nM
[2]
  solubility: < 1 µg/mL
[5]
  remaining at 0.5 h, 1 µM: 24%
[6]
  solubility: < 1 µg/mL

## CCN(C(=O)Cn1c(=O)oc2ccc(-c3ccncc3)cc21)c1ccccc1
[7]
  inhibition: 5%
[1]
  Ki: 3 nM
[2]
  solubility: 860 µg/mL (≈ 2300 µM)
[5]
  remaining at 0.5 h, 1 µM: 24%
[8]
  inhibition at 1 µM: 71%
[6]
  solubility: 2 µg/mL (≈ 5.36 µM)

## CN(C(=O)Cn1c(=O)oc2ccc(-c3ccncc3)cc21)c1ccc(OC(F)(F)F)cc1
[1]
  Ki: 23 nM
